Experimental data taken from ChEMBL document CHEMBL3098105, “7,7'-Diazaindirubin--a small molecule inhibitor of casein kinase 2 in vitro and in cells” (Bioorg Med Chem, 2014).
Activity calls are given as the source filed them. The calls are words filed in the database; no cut-off is given here.

Columns and labels:
[1] = molecular target: Serine/threonine-protein kinase N2 (Homo sapiens) (UniProt Q16513); assay: Inhibition of human PRK2 assessed as residual activity at 1 uM relative to control
[2] = molecular target: Casein kinase II (Homo sapiens) (UniProt P67870+P68400+P19784); assay: Inhibition of CK2 in human HEK293 cells assessed as reduction of Akt phosphorylation at S473 at 0.25 to 8 uM after 2 hrs by Western blot analysis; type: cell-based
Method in brief: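 Cells were lysed in urea lysis buffer (6 M urea, NaF, Na3VO4, protease inhibitors). 20–40 µg protein was run on 10% SDS-PAGE and detected by ECL. Primary antibodies (pAkt S473, PARP, β-actin loading control) were used at 1:1000 overnight at 4 °C. DMSO was the vehicle control. For the pAkt blots, cells were treated for 2 h with Ly294002 as positive control.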

[3] = molecular target: Insulin-like growth factor 1 receptor (Homo sapiens) (UniProt P08069); assay: Inhibition of IGF1-R (unknown origin) assessed as residual activity at 1 uM relative to control
[4] = molecular target: Serine/threonine-protein kinase PAK 2 (Homo sapiens) (UniProt Q13177); assay: Inhibition of human PAK2 assessed as residual activity at 1 uM relative to control
[5] = molecular target: cAMP-dependent protein kinase catalytic subunit PRKX (Homo sapiens) (UniProt P51817); assay: Inhibition of human PrKX assessed as residual activity at 1 uM relative to control
[6] = molecular target: Serine/threonine-protein kinase WNK2 (Homo sapiens) (UniProt Q9Y3S1); assay: Inhibition of human WNK2 assessed as residual activity at 1 uM relative to control
[7] = molecular target: Serine/threonine-protein kinase BRSK1 (Homo sapiens) (UniProt Q8TDC3); assay: Inhibition of human BrSK1 assessed as residual activity at 1 uM relative to control
[8] = molecular target: Focal adhesion kinase 1 (Homo sapiens) (UniProt Q05397); assay: Inhibition of FAK fl (unknown origin) assessed as residual activity at 1 uM relative to control
[9] = molecular target: Serine/threonine-protein kinase pim-2 (Homo sapiens) (UniProt Q9P1W9); assay: Inhibition of human Pim-2 assessed as residual activity at 1 uM relative to control
[10] = test system: KM12; assay: Antiproliferative activity against human KM12 cells after 3 days by sulforhodamine B assay; type: functional; conditions: KM12, 72 h
Method in brief: (§1)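 Tested in the NCI 60 cell line panel. GI50 is the concentration giving 50% inhibition of cell growth, and values are the mean of two series of tests.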

[11] = test system: MCF7; assay: Cell cycle arrest in human MCF7 cells assessed as accumulation at sub-G1 phase at 0.5 uM after 24 hrs using propidium iodide staining by FACS analysis (reference value: 0.17%); type: functional
[12] = molecular target: Serine/threonine-protein kinase Sgk3 (Homo sapiens) (UniProt Q96BR1); assay: Inhibition of human SGK3 assessed as residual activity at 1 uM relative to control
[13] = test system: K562; assay: Antiproliferative activity against human K562 cells after 3 days by sulforhodamine B assay; type: functional; conditions: K562, 72 h; method in brief: as §1
[14] = test system: IGROV-1; assay: Antiproliferative activity against human IGROV1 cells after 3 days by sulforhodamine B assay; type: functional; conditions: IGROV-1, 72 h; method in brief: as §1
[15] = molecular target: Tyrosine-protein kinase ABL1 (Homo sapiens) (UniProt P00519); assay: Inhibition of human Abl assessed as residual activity at 1 uM relative to control
[16] = molecular target: T1, Muscle, skeletal receptor tyrosine-protein kinase (Homo sapiens) (UniProt O15146); assay: Inhibition of human MuSK assessed as residual activity at 1 uM relative to control
T1 sequence (whole entry): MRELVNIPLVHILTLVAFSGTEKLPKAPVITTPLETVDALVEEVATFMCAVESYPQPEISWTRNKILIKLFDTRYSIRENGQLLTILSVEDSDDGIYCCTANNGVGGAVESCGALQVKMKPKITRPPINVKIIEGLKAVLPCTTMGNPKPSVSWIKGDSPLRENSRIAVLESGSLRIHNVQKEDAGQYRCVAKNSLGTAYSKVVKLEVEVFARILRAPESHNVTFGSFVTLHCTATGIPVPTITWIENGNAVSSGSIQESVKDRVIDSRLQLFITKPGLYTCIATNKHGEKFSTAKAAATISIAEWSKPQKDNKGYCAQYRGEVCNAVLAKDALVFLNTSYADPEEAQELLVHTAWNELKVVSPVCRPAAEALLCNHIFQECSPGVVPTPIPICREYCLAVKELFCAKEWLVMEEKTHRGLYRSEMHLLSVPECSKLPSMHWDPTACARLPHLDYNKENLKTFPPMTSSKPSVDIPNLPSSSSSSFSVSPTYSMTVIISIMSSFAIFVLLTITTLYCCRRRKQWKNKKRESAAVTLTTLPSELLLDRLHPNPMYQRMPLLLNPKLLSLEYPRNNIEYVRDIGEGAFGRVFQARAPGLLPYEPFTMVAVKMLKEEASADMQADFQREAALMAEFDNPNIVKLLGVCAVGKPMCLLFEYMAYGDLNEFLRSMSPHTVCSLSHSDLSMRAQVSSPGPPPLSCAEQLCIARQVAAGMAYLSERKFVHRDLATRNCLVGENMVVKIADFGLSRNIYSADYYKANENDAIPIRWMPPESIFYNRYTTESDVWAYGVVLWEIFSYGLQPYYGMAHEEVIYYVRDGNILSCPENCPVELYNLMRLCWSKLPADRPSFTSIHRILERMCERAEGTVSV

[17] = molecular target: Vascular endothelial growth factor receptor 2 (Homo sapiens) (UniProt P35968); assay: Inhibition of human KDR assessed as residual activity at 1 uM relative to control
[18] = molecular target: Glycogen synthase kinase-3 beta (Homo sapiens) (UniProt P49841); assay: Inhibition of human GSK3beta assessed as residual activity at 1 uM relative to control
[19] = molecular target: Serine/threonine-protein kinase STK11 (Homo sapiens) (UniProt Q15831); assay: Inhibition of human LKB1 assessed as residual activity at 1 uM relative to control
[20] = molecular target: T1, Muscle, skeletal receptor tyrosine-protein kinase (Homo sapiens); assay: Inhibition of MUSK (unknown origin) assessed as residual activity at 10 uM relative to control
[21] = molecular target: Proto-oncogene tyrosine-protein kinase Src (Homo sapiens) (UniProt P12931); assay: Inhibition of human cSRC assessed as residual activity at 1 uM relative to control
[22] = molecular target: Casein kinase I isoform gamma-1 (Homo sapiens) (UniProt Q9HCP0); assay: Inhibition of human CK1gamma1 assessed as residual activity at 1 uM relative to control
[23] = molecular target: Fibroblast growth factor receptor 3 (Homo sapiens) (UniProt P22607); assay: Inhibition of human FGFR3 assessed as residual activity at 1 uM relative to control
[24] = molecular target: cGMP-dependent protein kinase 1 (Homo sapiens) (UniProt Q13976); assay: Inhibition of human PKG1alpha assessed as residual activity at 1 uM relative to control
[25] = molecular target: Cyclin-dependent kinase 1/cyclin B1 (Homo sapiens) (UniProt P06493+P14635); assay: Inhibition of CDK1/CycB1 (unknown origin) assessed as residual activity at 10 uM relative to control; type: protein-complex assay

Sequence of Serine/threonine-protein kinase PAK 2 (Homo sapiens) (Q13177 whole entry): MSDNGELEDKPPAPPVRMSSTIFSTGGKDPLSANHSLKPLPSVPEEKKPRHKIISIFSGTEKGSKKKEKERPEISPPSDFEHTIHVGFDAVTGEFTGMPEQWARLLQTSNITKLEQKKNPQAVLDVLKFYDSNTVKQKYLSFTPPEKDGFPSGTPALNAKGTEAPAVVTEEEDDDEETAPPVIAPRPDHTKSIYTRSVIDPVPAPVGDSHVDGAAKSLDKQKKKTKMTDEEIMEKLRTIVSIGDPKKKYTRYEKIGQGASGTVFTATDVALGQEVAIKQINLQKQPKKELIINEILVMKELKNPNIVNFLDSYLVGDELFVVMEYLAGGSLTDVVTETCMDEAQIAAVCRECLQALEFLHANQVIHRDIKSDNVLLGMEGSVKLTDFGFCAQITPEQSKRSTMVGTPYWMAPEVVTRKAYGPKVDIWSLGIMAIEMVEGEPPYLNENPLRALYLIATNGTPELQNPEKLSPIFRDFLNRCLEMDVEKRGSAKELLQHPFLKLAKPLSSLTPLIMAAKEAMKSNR
Sequence of cGMP-dependent protein kinase 1 (Homo sapiens) (Q13976 whole entry): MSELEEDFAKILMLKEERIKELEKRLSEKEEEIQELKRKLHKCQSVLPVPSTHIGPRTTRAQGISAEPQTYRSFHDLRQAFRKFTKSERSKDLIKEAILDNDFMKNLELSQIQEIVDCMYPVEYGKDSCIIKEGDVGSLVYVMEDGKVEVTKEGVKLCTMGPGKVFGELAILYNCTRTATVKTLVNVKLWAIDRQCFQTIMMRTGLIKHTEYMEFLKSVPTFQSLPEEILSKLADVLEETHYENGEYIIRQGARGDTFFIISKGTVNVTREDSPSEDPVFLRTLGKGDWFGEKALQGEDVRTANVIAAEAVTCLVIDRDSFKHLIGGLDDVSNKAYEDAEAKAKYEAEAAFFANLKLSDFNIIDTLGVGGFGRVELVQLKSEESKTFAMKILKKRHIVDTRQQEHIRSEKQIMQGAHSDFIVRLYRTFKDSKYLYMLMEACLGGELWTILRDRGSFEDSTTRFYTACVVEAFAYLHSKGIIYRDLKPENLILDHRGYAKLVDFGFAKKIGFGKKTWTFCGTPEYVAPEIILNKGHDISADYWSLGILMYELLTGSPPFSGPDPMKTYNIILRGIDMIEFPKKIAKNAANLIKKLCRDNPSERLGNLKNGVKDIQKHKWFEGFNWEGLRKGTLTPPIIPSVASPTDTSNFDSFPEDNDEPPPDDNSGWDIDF
Sequence of Serine/threonine-protein kinase N2 (Homo sapiens) (Q16513 whole entry, looked up): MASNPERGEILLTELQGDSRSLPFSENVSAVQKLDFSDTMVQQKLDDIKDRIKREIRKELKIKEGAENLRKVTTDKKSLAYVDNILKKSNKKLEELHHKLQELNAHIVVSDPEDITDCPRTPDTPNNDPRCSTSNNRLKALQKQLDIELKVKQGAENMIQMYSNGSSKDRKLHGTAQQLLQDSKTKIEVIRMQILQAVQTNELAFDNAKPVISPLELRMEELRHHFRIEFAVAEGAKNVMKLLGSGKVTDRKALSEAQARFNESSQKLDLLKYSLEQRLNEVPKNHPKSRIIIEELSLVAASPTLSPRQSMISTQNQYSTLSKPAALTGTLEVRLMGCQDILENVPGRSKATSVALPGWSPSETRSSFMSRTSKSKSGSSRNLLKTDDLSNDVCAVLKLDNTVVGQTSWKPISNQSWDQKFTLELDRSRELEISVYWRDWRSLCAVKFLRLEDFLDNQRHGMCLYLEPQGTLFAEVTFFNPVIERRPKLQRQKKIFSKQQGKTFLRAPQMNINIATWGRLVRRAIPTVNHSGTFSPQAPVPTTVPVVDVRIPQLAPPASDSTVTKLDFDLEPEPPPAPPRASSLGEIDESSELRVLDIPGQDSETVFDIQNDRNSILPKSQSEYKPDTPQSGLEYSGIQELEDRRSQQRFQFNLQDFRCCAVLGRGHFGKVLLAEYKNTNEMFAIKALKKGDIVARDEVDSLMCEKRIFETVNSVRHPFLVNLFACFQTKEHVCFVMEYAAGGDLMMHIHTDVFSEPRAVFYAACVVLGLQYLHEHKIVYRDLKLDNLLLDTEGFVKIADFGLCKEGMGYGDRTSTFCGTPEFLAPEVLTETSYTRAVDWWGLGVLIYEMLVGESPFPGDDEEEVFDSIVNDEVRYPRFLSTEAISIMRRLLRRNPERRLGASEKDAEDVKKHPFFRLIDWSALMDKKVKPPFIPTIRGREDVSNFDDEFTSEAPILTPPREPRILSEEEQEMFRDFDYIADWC
Sequence of Fibroblast growth factor receptor 3 (Homo sapiens) (P22607 23-806 limits assumed): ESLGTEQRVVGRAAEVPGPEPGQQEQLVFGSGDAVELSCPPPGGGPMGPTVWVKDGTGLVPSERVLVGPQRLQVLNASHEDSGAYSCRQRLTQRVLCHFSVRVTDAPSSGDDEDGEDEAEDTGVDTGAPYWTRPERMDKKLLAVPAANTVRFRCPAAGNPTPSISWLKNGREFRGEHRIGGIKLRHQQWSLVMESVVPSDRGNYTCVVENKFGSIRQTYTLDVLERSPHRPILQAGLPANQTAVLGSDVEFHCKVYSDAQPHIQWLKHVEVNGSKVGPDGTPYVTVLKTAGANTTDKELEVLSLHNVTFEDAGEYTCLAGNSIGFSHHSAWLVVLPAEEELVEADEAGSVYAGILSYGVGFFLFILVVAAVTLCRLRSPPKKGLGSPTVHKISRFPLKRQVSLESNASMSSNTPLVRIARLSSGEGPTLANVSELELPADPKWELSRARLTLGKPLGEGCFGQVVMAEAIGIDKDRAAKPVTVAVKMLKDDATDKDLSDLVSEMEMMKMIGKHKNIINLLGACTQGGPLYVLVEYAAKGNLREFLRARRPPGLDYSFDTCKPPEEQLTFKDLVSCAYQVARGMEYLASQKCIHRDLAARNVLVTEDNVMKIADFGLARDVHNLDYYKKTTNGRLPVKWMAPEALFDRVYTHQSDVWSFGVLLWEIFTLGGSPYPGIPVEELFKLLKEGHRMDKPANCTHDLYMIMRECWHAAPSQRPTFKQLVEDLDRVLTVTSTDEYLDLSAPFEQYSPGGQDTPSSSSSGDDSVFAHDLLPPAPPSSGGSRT
Sequence of Casein kinase I isoform gamma-1 (Homo sapiens) (Q9HCP0 whole entry, looked up, canonical isoform): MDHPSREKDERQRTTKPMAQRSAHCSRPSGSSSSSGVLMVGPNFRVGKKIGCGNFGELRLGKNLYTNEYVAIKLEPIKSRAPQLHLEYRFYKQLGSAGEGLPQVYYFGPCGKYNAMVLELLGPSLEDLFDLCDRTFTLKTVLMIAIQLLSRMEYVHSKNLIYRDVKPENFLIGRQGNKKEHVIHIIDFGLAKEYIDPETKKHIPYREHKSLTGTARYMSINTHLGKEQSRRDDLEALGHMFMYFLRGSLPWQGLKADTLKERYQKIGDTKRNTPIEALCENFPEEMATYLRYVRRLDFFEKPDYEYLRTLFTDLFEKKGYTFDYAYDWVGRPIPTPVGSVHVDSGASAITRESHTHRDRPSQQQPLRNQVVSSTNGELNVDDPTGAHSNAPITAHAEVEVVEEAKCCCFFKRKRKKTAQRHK
Sequence of Focal adhesion kinase 1 (Homo sapiens) (Q05397 2-1052 limits assumed): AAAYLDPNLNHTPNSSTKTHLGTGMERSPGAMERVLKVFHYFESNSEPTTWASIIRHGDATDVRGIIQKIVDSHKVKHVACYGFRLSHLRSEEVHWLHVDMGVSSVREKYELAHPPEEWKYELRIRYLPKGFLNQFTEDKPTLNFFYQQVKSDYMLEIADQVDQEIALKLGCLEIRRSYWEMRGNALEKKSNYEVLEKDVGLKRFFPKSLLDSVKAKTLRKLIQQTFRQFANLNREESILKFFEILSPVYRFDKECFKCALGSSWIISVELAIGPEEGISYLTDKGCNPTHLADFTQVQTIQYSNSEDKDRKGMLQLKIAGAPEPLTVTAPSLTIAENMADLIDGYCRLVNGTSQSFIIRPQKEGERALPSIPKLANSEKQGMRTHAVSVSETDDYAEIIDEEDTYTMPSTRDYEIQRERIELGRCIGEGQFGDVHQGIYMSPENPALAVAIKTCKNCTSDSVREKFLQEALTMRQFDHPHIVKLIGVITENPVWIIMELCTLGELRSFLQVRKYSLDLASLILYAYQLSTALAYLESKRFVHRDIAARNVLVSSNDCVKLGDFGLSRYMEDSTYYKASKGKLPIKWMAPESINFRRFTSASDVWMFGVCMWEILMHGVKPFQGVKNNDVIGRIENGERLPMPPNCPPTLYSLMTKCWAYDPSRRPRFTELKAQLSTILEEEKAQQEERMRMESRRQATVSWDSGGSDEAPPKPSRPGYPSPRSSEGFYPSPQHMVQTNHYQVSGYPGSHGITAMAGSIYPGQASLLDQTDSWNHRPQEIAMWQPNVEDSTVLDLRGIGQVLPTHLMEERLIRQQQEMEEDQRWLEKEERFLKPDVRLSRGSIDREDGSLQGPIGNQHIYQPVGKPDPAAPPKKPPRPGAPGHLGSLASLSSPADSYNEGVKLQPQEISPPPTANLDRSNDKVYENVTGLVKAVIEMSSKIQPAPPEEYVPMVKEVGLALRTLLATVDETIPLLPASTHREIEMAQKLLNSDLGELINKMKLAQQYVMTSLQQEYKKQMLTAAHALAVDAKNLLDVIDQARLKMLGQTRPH
Sequence of Serine/threonine-protein kinase pim-2 (Homo sapiens) (Q9P1W9 whole entry, looked up): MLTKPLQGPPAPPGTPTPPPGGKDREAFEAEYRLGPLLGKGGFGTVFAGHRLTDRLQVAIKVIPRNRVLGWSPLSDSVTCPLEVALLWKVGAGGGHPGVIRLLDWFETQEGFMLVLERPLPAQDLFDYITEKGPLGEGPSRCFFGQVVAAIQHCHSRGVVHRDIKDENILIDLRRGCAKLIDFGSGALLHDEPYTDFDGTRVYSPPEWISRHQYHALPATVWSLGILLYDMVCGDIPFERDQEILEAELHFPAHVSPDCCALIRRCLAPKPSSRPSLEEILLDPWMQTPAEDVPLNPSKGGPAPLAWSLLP

Activity [1]: 95%
inhibition [2]: Active
Activity [3]: 94%
Activity [4]: 124%
Activity [5]: 103%
Activity [6]: 102%
Activity [7]: 69%
Activity [8]: 94%
Activity [9]: 142%
Activity [12]: 113%
GI50 [13]: 2260 nM
Activity [15]: 122%
Activity [16]: 134%
Activity [17]: 76%
Activity [18]: 63%
Activity [19]: 104%
Activity [20]: 98%
Activity [21]: 63%
Activity [22]: 104%
Activity [23]: 126%
Activity [24]: 121%
Activity [25]: 89%
SMILES: O=C1Nc2ncccc2/C1=C1/Nc2ncccc2C1=O
GI50 [10]: 387 nM
Activity [11]: 0.37%
GI50 [14]: 577 nM
